17 molecules from ChEMBL document CHEMBL2157865, “Novel 3-substituted-1-aryl-5-phenyl-6-anilinopyrazolo[3,4-d]pyrimidin-4-ones: docking, synthesis and pharmacological evaluation as a potential anti-inflammatory agents” (Bioorg Med Chem Lett, 2012) can be followed below.

The subject of data set [1] is Rattus norvegicus. Kind of data set: Antiinflammatory activity in Wistar albino rat assessed as inhibition of carrageenan-induced paw edema at 25 mg/kg, po after 3 hrs (reference value: 1.08 +/- 0.41%). The class given is functional. (In general: The carrageenan paw model is a standard test of acute inflammation.)
The test system of data set [2] is Rattus norvegicus. The experiment in a line: Toxicity in Wistar albino rat assessed as ulcer index at 75 mg/kg/day, po administered for 4 days measured after 12 hrs fasting post-last dose. The format is organism-based. More on the design: route oral. The following applies: in vivo. Summed up:
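Male Wistar albino rats, 170–200 g, six per group, with control and standard groups. Compounds suspended in 1% w/v Tween 80 in water and dosed orally at 75 mg/kg/day on all 4 days. Rats fasted 12 h after last dose, then decapitated. Stomach opened along greater curvature and washed with distilled water and Krebs solution. Gastric lesions counted and ulcer index calculated per Szelenyi and Thiemer.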

Data set [3] concerns Rattus norvegicus. The experiment in a line: Antiinflammatory activity in Wistar albino rat assessed as inhibition of carrageenan-induced paw edema at 25 mg/kg, po after 1 hr (reference value: 0.85 +/- 0.01%). The format is functional.
Data set [4] relates to Rattus norvegicus. The experiment in a line: Antiinflammatory activity in Wistar albino rat assessed as inhibition of carrageenan-induced paw edema at 25 mg/kg, po after 2 hrs (reference value: 1.11 +/- 0.02%). The class given is functional.

Usually inhibition in vivo stands for how much of the control response was suppressed. For the molecule `CSc1nn(-c2ccccc2)c2nc(Nc3ccccc3)n(-c3ccccc3)c(=O)c12`, the figures for the inhibition in vivo at 25 mg/kg with Rattus norvegicus [1], in the data set with Rattus norvegicus [3] and with Rattus norvegicus [4] were 25.4%, 46.1% and 36.6%, respectively. The UI with Rattus norvegicus [2] is given as 4.66.
Consider `CSc1nn(-c2ccc([N+](=O)[O-])cc2)c2nc(Nc3ccccc3)n(-c3ccccc3)c(=O)c12`, for which the values for the inhibition in vivo at 25 mg/kg in the data set with Rattus norvegicus [1], in the data set on Rattus norvegicus [3] and in the data set with Rattus norvegicus [4] were 26.6%, 42.1% and 37.7%, respectively. Besides, in the data set with Rattus norvegicus [2], the UI turned out to be 7.5.
Regarding `CSc1nn(-c2ccc(S(N)(=O)=O)cc2)c2nc(Nc3ccccc3)n(-c3ccccc3)c(=O)c12`, the inhibition in vivo at 25 mg/kg is 35.2% in the data set with Rattus norvegicus [1], 68.8% in the data set with Rattus norvegicus [3] and 54.1% with Rattus norvegicus [4]. In addition, in the data set on Rattus norvegicus [2], the UI is reported as 7.83.
`O=c1c2c(Nc3ccccc3)nn(-c3ccccc3)c2nc(Nc2ccccc2)n1-c1ccccc1`: the inhibition in vivo at 25 mg/kg amounted to 17.1% in the data set on Rattus norvegicus [1], 48.1% with Rattus norvegicus [3] and 43.4% in the data set with Rattus norvegicus [4].
On the same counts, the results for `O=c1c2c(Nc3ccccc3)nn(-c3ccc([N+](=O)[O-])cc3)c2nc(Nc2ccccc2)n1-c1ccccc1` are 14.1%, 43.9% and 40.8%.
For `NS(=O)(=O)c1ccc(-n2nc(Nc3ccccc3)c3c(=O)n(-c4ccccc4)c(Nc4ccccc4)nc32)cc1`, in that order: 39.6%, 60.2% and 54.8%.
Turning to `O=c1c2c(Nc3ccc([N+](=O)[O-])cc3)nn(-c3ccccc3)c2nc(Nc2ccccc2)n1-c1ccccc1`, the inhibition in vivo at 25 mg/kg in the data set with Rattus norvegicus [1] came to 15.1%; in the data set on Rattus norvegicus [3] it was 29.4%; with Rattus norvegicus [4], 29%.
With `O=c1c2c(Nc3ccc([N+](=O)[O-])cc3)nn(-c3ccc([N+](=O)[O-])cc3)c2nc(Nc2ccccc2)n1-c1ccccc1`, the figures for the inhibition in vivo at 25 mg/kg with Rattus norvegicus [1], in the data set with Rattus norvegicus [3] and in the data set on Rattus norvegicus [4] were 16.8%, 23.9% and 19.4%, respectively.
Take `NS(=O)(=O)c1ccc(-n2nc(Nc3ccc([N+](=O)[O-])cc3)c3c(=O)n(-c4ccccc4)c(Nc4ccccc4)nc32)cc1`: the figures for the inhibition in vivo at 25 mg/kg in the data set with Rattus norvegicus [1], in the data set on Rattus norvegicus [3] and with Rattus norvegicus [4] were 39.1%, 67% and 55.3%, respectively.
Consider `Cc1ccc(Nc2nn(-c3ccccc3)c3nc(Nc4ccccc4)n(-c4ccccc4)c(=O)c23)cc1`, for which the inhibition in vivo at 25 mg/kg with Rattus norvegicus [1] worked out at 32.9%; with Rattus norvegicus [3], 55.7%; in the data set with Rattus norvegicus [4], 53.4%. Besides, the UI in the data set with Rattus norvegicus [2] is on record as 3.2.
Turning to `Cc1ccc(Nc2nn(-c3ccc([N+](=O)[O-])cc3)c3nc(Nc4ccccc4)n(-c4ccccc4)c(=O)c23)cc1`, the results for the inhibition in vivo at 25 mg/kg in the data set on Rattus norvegicus [1], in the data set on Rattus norvegicus [3] and in the data set on Rattus norvegicus [4] were 30.2%, 46.6% and 39.8%, respectively. For the same molecule, the UI with Rattus norvegicus [2] worked out at 16.72.
As to `Cc1ccc(Nc2nn(-c3ccc(S(N)(=O)=O)cc3)c3nc(Nc4ccccc4)n(-c4ccccc4)c(=O)c23)cc1`, the inhibition in vivo at 25 mg/kg is 43.7% in the data set on Rattus norvegicus [1], 77% in the data set on Rattus norvegicus [3] and 63.4% in the data set on Rattus norvegicus [4]. Besides, in the data set with Rattus norvegicus [2], the UI came to 9.5.
Take `O=c1c2c(Nc3ccc(Cl)cc3)nn(-c3ccccc3)c2nc(Nc2ccccc2)n1-c1ccccc1`: the values for the inhibition in vivo at 25 mg/kg in the data set with Rattus norvegicus [1], with Rattus norvegicus [3] and in the data set with Rattus norvegicus [4] were 28.6%, 47.5% and 44%, respectively.
Turning to `O=c1c2c(Nc3ccc(Cl)cc3)nn(-c3ccc([N+](=O)[O-])cc3)c2nc(Nc2ccccc2)n1-c1ccccc1`, the inhibition in vivo at 25 mg/kg in the data set on Rattus norvegicus [1] amounted to 20.6%; with Rattus norvegicus [3], 39.6%; with Rattus norvegicus [4] it was 39%.
In the case of `NS(=O)(=O)c1ccc(-n2nc(Nc3ccc(Cl)cc3)c3c(=O)n(-c4ccccc4)c(Nc4ccccc4)nc32)cc1`, the inhibition in vivo at 25 mg/kg in the data set with Rattus norvegicus [1] amounted to 38.3%; in the data set with Rattus norvegicus [3], 69.8%; in the data set with Rattus norvegicus [4], 56.3%.
`Cc1ccc(-c2cc(C(F)(F)F)nn2-c2ccc(S(N)(=O)=O)cc2)cc1` [CELECOXIB]: the inhibition in vivo at 25 mg/kg in the data set on Rattus norvegicus [1] worked out at 39.6%; with Rattus norvegicus [3], 78.1%; in the data set on Rattus norvegicus [4], 58.6%. Also, the UI in the data set on Rattus norvegicus [2] worked out at 9.58.
`O=C([O-])Cc1ccccc1Nc1c(Cl)cccc1Cl.[Na+]` [DICLOFENAC SODIUM]: the inhibition in vivo at 25 mg/kg in the data set with Rattus norvegicus [1] was 42.8%; in the data set on Rattus norvegicus [3] it was 75.8%; in the data set with Rattus norvegicus [4] it was 57.2%. Also, the UI in the data set with Rattus norvegicus [2] is reported as 39.17.
